Laboratory results taken from ChEMBL document CHEMBL1909618, “Non-steroidal dissociated glucocorticoid agonists: indoles as A-ring mimetics and function-regulating pharmacophores” (Bioorg Med Chem Lett, 2011).

How the values were obtained:
[1] = target: T1, Glucocorticoid receptor (Homo sapiens) (UniProt P04150); assay: Agonist activity at glucocorticoid receptor in HFF assessed as inhibition of IL1-induced IL-6 production after 18 to 24 hrs relative to Dexamethasone; type: functional
T1 sequence (whole entry): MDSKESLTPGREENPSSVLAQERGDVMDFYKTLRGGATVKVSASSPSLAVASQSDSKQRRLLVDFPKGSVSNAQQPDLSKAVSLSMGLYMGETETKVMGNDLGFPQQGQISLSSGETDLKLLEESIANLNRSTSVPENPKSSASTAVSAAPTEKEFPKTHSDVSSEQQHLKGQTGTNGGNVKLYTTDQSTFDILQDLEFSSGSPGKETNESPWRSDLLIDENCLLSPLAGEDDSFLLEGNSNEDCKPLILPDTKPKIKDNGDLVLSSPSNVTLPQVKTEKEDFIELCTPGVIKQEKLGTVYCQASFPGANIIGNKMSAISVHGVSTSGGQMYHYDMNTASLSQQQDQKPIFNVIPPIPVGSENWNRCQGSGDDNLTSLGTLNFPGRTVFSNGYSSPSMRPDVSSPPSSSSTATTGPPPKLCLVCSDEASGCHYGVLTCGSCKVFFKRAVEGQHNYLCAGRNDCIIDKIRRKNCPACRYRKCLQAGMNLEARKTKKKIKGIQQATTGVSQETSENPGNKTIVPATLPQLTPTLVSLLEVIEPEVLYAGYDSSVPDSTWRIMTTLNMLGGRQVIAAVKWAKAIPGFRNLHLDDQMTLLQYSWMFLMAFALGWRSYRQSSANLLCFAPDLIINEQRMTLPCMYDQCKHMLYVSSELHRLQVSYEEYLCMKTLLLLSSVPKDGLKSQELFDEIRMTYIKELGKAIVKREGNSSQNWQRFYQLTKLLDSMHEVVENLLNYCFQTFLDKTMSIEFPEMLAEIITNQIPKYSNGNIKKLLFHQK
Summary of the method: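 Human foreskin fibroblasts stimulated with IL-1 (1 ng/mL) in the presence of test compound, incubated at 37 °C for 18–24 h. IL-6 in the culture medium was quantified by electrochemiluminescence, DELFIA or ELISA. IC50 and % maximal efficacy were reported.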

Glucocorticoid receptor [2] = target: T2, Glucocorticoid receptor (Homo sapiens, UniProt P04150); assay: Transactivation activity of glucocorticoid receptor in HFF assessed as induction of aromatase activity by measuring beta-estradiol activity after 18 to 24 hrs by ELISA; details: read-out: EC50
T2 sequence (P04150 whole entry): T1 sequence (whole entry)

[3] = target: T1, Glucocorticoid receptor (Homo sapiens); assay: Transactivation activity of glucocorticoid receptor in HFF assessed as induction of aromatase activity by measuring beta-estradiol activity after 18 to 24 hrs by ELISA relative to Dexamethasone
Mus musculus = assay: Antiinflammatory activity in mouse plasma assessed as inhibition of LPS-induced TNFalpha production at 10 mg/kg, po administered 1 hr before LPS challenge measured after 1 hr; type: functional
Summary of the method: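 Mice received compound orally in Cremophor RH 1 h before LPS challenge. Plasma TNF-α was measured 1 h after challenge. n = 8 per group; doses were 3 and 10 mg/kg.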

Glucocorticoid receptor [4] = target: T2, Glucocorticoid receptor; assay: Displacement of tetramethylrhodamine-labeled Dexamethasone from human recombinant glucocorticoid receptor expressed in baculovirus infected insect cells by fluorescence polarization assay
[5] = target: T3, Mineralocorticoid receptor (Homo sapiens, UniProt P08235); assay: Displacement of tetramethylrhodamine-labeled Dexamethasone from human recombinant mineralocorticoid receptor expressed in baculovirus infected insect cells by fluorescence polarization assay
T3 sequence (P08235 whole entry): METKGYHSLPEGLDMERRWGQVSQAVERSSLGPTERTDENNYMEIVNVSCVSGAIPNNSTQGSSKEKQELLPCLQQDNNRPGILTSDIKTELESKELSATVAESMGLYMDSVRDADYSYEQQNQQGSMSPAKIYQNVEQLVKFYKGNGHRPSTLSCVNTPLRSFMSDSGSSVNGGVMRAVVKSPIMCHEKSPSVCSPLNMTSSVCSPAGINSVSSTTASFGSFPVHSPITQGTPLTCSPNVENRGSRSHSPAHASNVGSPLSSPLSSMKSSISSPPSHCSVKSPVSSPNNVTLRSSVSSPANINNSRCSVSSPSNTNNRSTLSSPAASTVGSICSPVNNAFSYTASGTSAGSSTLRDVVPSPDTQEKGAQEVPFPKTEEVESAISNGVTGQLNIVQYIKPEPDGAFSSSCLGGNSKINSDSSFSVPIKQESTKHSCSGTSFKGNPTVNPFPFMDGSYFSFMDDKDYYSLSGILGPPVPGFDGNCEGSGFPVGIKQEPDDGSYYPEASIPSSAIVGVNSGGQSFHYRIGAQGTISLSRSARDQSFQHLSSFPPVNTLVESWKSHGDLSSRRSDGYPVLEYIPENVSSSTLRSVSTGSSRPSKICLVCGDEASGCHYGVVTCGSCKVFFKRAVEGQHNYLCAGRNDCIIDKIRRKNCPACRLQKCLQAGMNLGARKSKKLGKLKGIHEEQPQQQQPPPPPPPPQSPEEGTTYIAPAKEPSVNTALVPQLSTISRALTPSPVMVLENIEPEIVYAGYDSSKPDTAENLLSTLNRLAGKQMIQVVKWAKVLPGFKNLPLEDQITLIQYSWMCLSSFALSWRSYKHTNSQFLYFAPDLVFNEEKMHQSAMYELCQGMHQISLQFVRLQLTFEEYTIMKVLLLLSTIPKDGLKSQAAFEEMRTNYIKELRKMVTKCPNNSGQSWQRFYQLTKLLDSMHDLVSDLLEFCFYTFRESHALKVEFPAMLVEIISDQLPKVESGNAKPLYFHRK
Summary of the method: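 Fluorescence polarization competition assays with recombinant human receptors in lysates of baculovirus-infected insect cells. Reactions contained 1% DMSO and ran 1 h at room temperature.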

Glucocorticoid receptor [6] = target: T2, Glucocorticoid receptor; assay: Agonist activity at glucocorticoid receptor in HFF assessed as inhibition of IL1-induced IL-6 production after 18 to 24 hrs; type: functional

`COc1ccc(F)cc1C(C)(C)C[C@@](O)(Cc1cc2ccccc2[nH]1)C(F)(F)F` was tested, and the Efficacy [1] was 87%, the EC50 (Glucocorticoid receptor [2]) was 18 nM and the Efficacy [3] was 98%. For the same compound, the inhibition in vivo at 10 mg/kg (Mus musculus) was 35%, the IC50 (Glucocorticoid receptor [4]) was 10 nM and the IC50 [5] was 190 nM. The IC50 (Glucocorticoid receptor [6]) was 6 nM.

`CC(C)(C[C@@](O)(Cc1cc2ccc(C#N)cc2[nH]1)C(F)(F)F)c1cc(S(C)(=O)=O)cc2c1OCC2` showed an Efficacy [1] of 88%, an EC50 (Glucocorticoid receptor [2]) of 120 nM and an Efficacy [3] of 74%. It also gave an inhibition in vivo at 10 mg/kg (Mus musculus) of 88%, an IC50 (Glucocorticoid receptor [4]) of 2 nM and an IC50 [5] of 230 nM. It also gave an IC50 (Glucocorticoid receptor [6]) of 28 nM.
